Assay results gathered from unrelated publications.
Compare with care: the assays were run in different laboratories. ≈ marks a conversion by molar mass, not a printed value.

CCOC(=O)N[C@@H](C(=O)N1CCC[C@H]1C(=O)Nc1cccc(C#CC#Cc2cccc(NC(=O)[C@@H]3CCCN3C(=O)[C@H](NC(=O)OCC)C(C)C)c2)c1)C(C)C
EC50 (Hepatitis C virus; viral replication, inhibitor, luciferase; Huh-5-2, GETYPE1B; 72 h, replicon): 70 nM

[N-]=[N+]=Nc1nc(N=[N+]=[N-])c2ncn([C@@H]3O[C@H](COC(=O)c4ccccc4)[C@@H](F)[C@@H]3F)c2n1
EC90 (Hepatitis C virus; viral replication, inhibitor; Huh-7; replicon): > 10 µM

CCCCCCC/C=C/C(=O)N1C(=O)/C(=C(/C)O)C(=O)C1Cc1ccc(OC(C)(C)C)cc1 (centres unmarked)
MIC (Proteus mirabilis; microbial growth; ATCC25933): > 200 µg/mL

CC1(C)OC[C@@]2(C)[C@H]3CC[C@@H]4CN(Cc5ccc(C(F)(F)F)cc5)[C@@H](C5=CCOC5=O)C[C@H]4[C@]3(C)CC[C@H]2O1
inhibition (unidentified human coronavirus; cytopathic effect; MRC5; 25 µM, 72 h): 88.3%

C/C(=C\c1ccc(C#N)cc1)C(=O)Nc1ccc(C(=O)N[C@@H](CC(N)=O)C(=O)Nc2ccc(C(=O)Nc3ccc(C(=O)Nc4ccc(C(=O)O)cc4)c(O)c3OC(C)C)cc2)cc1
MIC (Proteus mirabilis; microbial growth; DSM4479): > 64 µg/mL

COC(=O)N[C@H](C(=O)N1CCC[C@H]1C(=O)Nc1cccc(C#CC#Cc2cccc(NC(=O)[C@@H]3CCCN3C(=O)[C@@H](NC(=O)OC)C(C)C)c2)c1)C(C)C
EC50 (Hepatitis C virus; viral replication, inhibitor, luciferase; Huh-5-2, GETYPE1B; 72 h, replicon): 0.121 nM

Nc1nc(NS(=O)(=O)c2ccccc2)ncc1-c1nc2ccccc2s1
IC50 (Enterovirus B; plaque formation; BGM, B4): 85 µg/mL (≈ 222 µM)

CCOC(=O)c1cc(C#N)c(=O)n(NS(=O)(=O)c2ccccc2)c1N
IC50 (Enterovirus B; plaque formation; BGM, B4): 88 µg/mL (≈ 243 µM)

N#CC(=Cc1cn(-c2ccccc2)nc1-c1ccccc1)C1=NC(=O)CS1
MBC (Acinetobacter baumannii; microbial killing, broth dilution): 0.5 µg/mL (≈ 1.35 µM)

CC(=O)OC[C@@]1(C)[C@H]2CC[C@@H]3CN(Cc4ccc([N+](=O)[O-])cc4)[C@@H](C4=CCOC4=O)C[C@H]3[C@]2(C)CC[C@H]1OC(C)=O
inhibition (unidentified human coronavirus; cytopathic effect; MRC5; 25 µM, 72 h): 44.6%

COC(=O)N[C@H](CC(C)C)C(=O)N1CCC[C@H]1C(=O)Nc1cccc(C#CC#Cc2cccc(NC(=O)[C@@H]3CCCN3C(=O)[C@@H](CC(C)C)NC(=O)OC)c2)c1
EC50 (Hepatitis C virus; viral replication, inhibitor, luciferase; Huh-5-2, GETYPE1B; 72 h, replicon): 0.0686 nM

CC(=O)OC[C@@]1(C)[C@H]2CC[C@@H]3CN(Cc4cccc(Cl)c4)[C@@H](C4=CCOC4=O)C[C@H]3[C@]2(C)CC[C@H]1OC(C)=O
inhibition (unidentified human coronavirus; cytopathic effect; MRC5; 25 µM, 72 h): 116%

COc1nc(Cl)nc2c1ncn2[C@@H]1O[C@H](CO)[C@@H](F)[C@@H]1F
EC90 (Hepatitis C virus; viral replication, inhibitor; Huh-7; replicon): > 10 µM

COc1ccc(CN2C[C@H]3CC[C@@H]4[C@](C)(CO)[C@H](O)CC[C@@]4(C)[C@@H]3C[C@@H]2C2=CCOC2=O)cc1
inhibition (unidentified human coronavirus; cytopathic effect; MRC5; 25 µM, 72 h): 1.9%

COC(=O)N[C@H](C(=O)N1CCC[C@H]1c1ncc(-c2ccc(-c3ccc(-c4cnc([C@@H]5CCCN5C(=O)[C@@H](NC(=O)OC)C(C)C)[nH]4)cc3)cc2)[nH]1)C(C)C
EC50 (Hepatitis C virus; viral replication, inhibitor; GETYPE1A; replicon): 0.05 nM

N#CC(=Cc1ccc(Cl)cc1)C1=NC(=O)C(=Cc2cn(-c3ccccc3)nc2-c2ccccc2)S1
inhibition zone (Acinetobacter baumannii; microbial growth, well diffusion; 100000 µg/mL): 20 mm

CCOC(=O)N[C@H](CC(C)C)C(=O)N1CCC[C@@H]1C(=O)Nc1ccc(C#CC#Cc2ccc(NC(=O)[C@H]3CCCN3C(=O)[C@@H](CC(C)C)NC(=O)OCC)cc2)cc1
EC50 (Hepatitis C virus; viral replication, inhibitor, luciferase; Huh-5-2, GETYPE1B; 72 h, replicon): > 10000 nM
